Laboratory results: article PMC12700136 (Journal of medicinal chemistry, 2025)
Where two headings read alike, the source gives them in different places. Each block holds one compound with its values, some of them ahead of it.

Legend:
[1] = target: T1, ClpP (Homo sapiens, UniProt Q16740); assay: Thermal shift assay; assay type: binding; conditions: MDA-MB-468 lysates; for ClpP binding/stabilization by TSA (comparison in words): heated at 67 °C, WB
Method in brief: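 Test compound at increasing concentrations added to 10 μg MDA-MB-468 lysate, 15 min at 23 °C. Heated 67 °C for 3 min, precipitated 3 min at 23 °C, spun 14,000 rpm, 20 min, 4 °C. Soluble ClpP detected by anti-ClpP immunoblot against unheated and no-compound controls; quantified as mean ± SD of two independent experiments.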

[2] = tested on: DAP13; assay: DAP13 degradation assay; assay type: cell-based, human; conditions: 24 h, MDA-MB-468 cells; for DAP13 degraded: 25 nM; for DAP13 degradation at high concentrations: 100, 150 and 200 nM
[3] = tested on: SK-BR-3 cells; assay: Viability assay; assay type: cell-based, human; conditions: SK-BR-3, 72 h; for IC50: read-out: IC50 (viability)
Method in brief: (§1)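 Cells (DMEM/F12 + GlutaMax, 10% FBS, 1% pen-strep) seeded at 5,000 per well 24 h before dosing, in quadruplicate. Medium replaced with test compound-containing medium for 72 h. Viability read after 3 h AlamarBlue incubation by colorimetric change, normalized to vehicle control. IC50 from curves; mean ± SD of three independent experiments.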

[4] = tested on: MCF-7 cells; assay: Viability assay; assay type: cell-based, human; conditions: for IC50: read-out: IC50 (viability)
Method in brief: as §1

[5] = Mouse pharmacokinetic study; assay type: in vivo; conditions: Swiss albino mice, single IP administration, 50 mg/kg
Method in brief: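 Three male Swiss Albino mice received a single intraperitoneal dose in 100% v/v normal saline. About 60 μL of blood was drawn at 0.5, 2 and 8 h. Plasma was stored at −70 °C until a fit-for-purpose LC-MS/MS assay. Concentrations are the average of the 3 mice, with ± SEM.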

[6] = target: T1, ClpP; assay: Thermal shift assay; assay type: cell-based; conditions: MDA-MB-468 cells treated 30 min
Method in brief: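 MDA-MB-468 cells seeded at 1 million per well the day before, then exposed to test compound for 30 min at 37 °C. Washed in PBS, scraped into PBS with […] inhibitors, heated 67 °C for 3 min, lysed by freeze–thaw, spun 14,000 rpm 20 min at 4 °C. Soluble ClpP immunoblotted; normalized quantification, mean ± SD of two independent experiments.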

[7] = tested on: MDA-MB-231 cells; assay: Viability assay; assay type: cell-based, human; conditions: MDA-MB-231, 72 h; for IC50: read-out: IC50 (viability)
Method in brief: as §1

[8] = tested on: MDA-MB-468 cells; assay: Viability assay; assay type: cell-based, human; conditions: for IC50: read-out: IC50 (viability)
Method in brief: as §1

[9] = tested on: MDA-MB-468 cells; assay: Seahorse mitochondrial respiration assay; assay type: cell-based, human; conditions: 50 nM for 12, 24 and 48 h
Method in brief: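 Cells were plated at 250,000 per well and treated for 12, 24 or 48 h. One hour before reading, medium was changed to XF DMEM (1 mM pyruvate, 2 mM glutamine, 10 mM glucose, pH 7.4). The Mito Stress Test used final 1 μM oligomycin, 1 μM FCCP and 0.5 μM antimycin A. OCR was read at baseline and after sequential oligomycin, FCCP and rotenone additions.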

[10] = tested on: MDA-MB-468 cells; assay: Flow-cytometry-based apoptosis detection; assay type: cell-based, human; conditions: 1 μM, 72 h
Method in brief: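 MDA-MB-468 cells given DMSO or 1 μM test compound for 72 h at 37 °C, 5% CO2. Washed twice in FACS buffer (50 mM PBS, 2 mM EDTA, 2% FBS), stained with fixable viability dye eFluor 780 for 30 min at 4 °C, washed, then analysed by flow cytometry for dead-cell labelling.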

[11] = tested on: ONC212-resistant MDA-MB-468 cells; assay: Viability assay; assay type: cell-based, human; conditions: for IC50: read-out: IC50 (viability); for increase in the IC50 value, resistant vs wild-type cells: ONC212-resistant vs wild-type MDA-MB-468, 72 h
Method in brief: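 Resistant MDA-MB-468 line selected by continuous 50 nM reference ClpP agonist, medium changed every 3 days. Cells expanded drug-free and re-exposed over several cycles until growth exceeded death. Wild-type and resistant cells seeded at 5,000 per well, quadruplicate, and dosed 72 h. AlamarBlue read after 3 h, normalized to vehicle; mean ± SD, three independent experiments.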

[12] = tested on: BT-474 cells; assay: Viability assay; assay type: cell-based, human; conditions: BT-474, 72 h; for IC50: read-out: IC50 (viability)
Method in brief: as §1

[13] = tested on: MDA-MB-468 cells; assay: Western blot analysis of apoptosis markers; assay type: cell-based, human; conditions: 1 μM, 72 h
Method in brief: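 MDA-MB-468 cells exposed to vehicle or 1 μM test compound for 72 h. Lysates probed by immunoblot for apoptosis markers including caspase-3. Blots representative of two independent experiments.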

[14] = target: purified human ClpP (hClpP) (Homo sapiens, UniProt Q16740); assay: Differential scanning fluorimetry; assay type: binding; conditions: vs DMSO
Sequence of purified human ClpP (hClpP) (Q16740 57-277): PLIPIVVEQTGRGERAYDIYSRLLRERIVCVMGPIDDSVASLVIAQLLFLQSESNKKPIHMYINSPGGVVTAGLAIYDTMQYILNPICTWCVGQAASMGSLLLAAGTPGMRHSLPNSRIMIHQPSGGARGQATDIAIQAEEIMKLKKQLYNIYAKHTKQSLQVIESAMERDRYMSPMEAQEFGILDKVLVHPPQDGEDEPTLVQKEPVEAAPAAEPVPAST
Method in brief: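 Human ClpP lacking mitochondrial sequence, expressed in E. coli BL21(DE3) as N-terminal 2x(His6-thrombin)-SUMO-TEV fusion (1 mM IPTG, 4 h, 37 °C), cobalt-resin purified. Protein at 0.5 mg/mL final in 25 mM Tris-HCl pH 7.5 with SYPRO Orange; held 25 °C 2 min, ramped 25–95 °C at 0.05 °C/s. ΔTm versus DMSO; mean ± SD, four independent experiments.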

[15] = tested on: cancer cells; conditions: cited from earlier work

T1 sequence (Q16740 57-277): as above

Compound: NCCCCCc1cc(C(F)(F)F)ccc1CN1C(=O)C2=C(CCN(Cc3ccccc3)C2)N2CCN=C12 [Compound 1, 4-(2-(5-Aminopentyl)-4-(trifluoromethyl)benzyl)-7-benzyl-2,4,6,7,8,9-hexahydroimidazo[1,2-a]pyrido[3,4-e]pyrimidin-5(1H)-one]
ClpP binding/stabilization by TSA (comparison in words) [1]: marginally improved binding to ClpP compared to ONC212

Compound: CNC(=O)CN(C)CCCCCc1cc(C(F)(F)F)ccc1CN1C(=O)C2=C(CCN(Cc3cccc(C#N)c3)C2)N2CCN=C12 [Compound 8, 2-((5-(2-((7-(3-Cyanobenzyl)-5-oxo-1,2,6,7,8,9-hexahydroimidazo[1,2-a]pyrido[3,4-e]pyrimidin-4(5H)-yl)-methyl)-5-(trifluoromethyl)phenyl)pentyl)(methyl)amino)-N-methylacetamide]
ClpP binding/stabilization by TSA (comparison in words) [1]: recovered to the same level as that of compound 2

ClpP binding/stabilization by TSA (comparison in words) [1]: much reduced binding to ClpP
Compound: CC(=O)NCCCCCc1cc(C(F)(F)F)ccc1CN1C(=O)C2=C(CCN(Cc3cccc(C#N)c3)C2)N2CCN=C12 [Compound 6, N-(5-(2-((7-(3-Cyanobenzyl)-5-oxo-1,2,6,7,8,9-hexahydroimidazo[1,2-a]pyrido[3,4-e]pyrimidin-4(5H)-yl)-methyl)-5-(trifluoromethyl)phenyl)pentyl)acetamide]

Compound: N#Cc1cccc(CN2CCC3=C(C2)C(=O)N(Cc2ccc(C(F)(F)F)cc2OCCN)C2=NCCN23)c1 [Compound 9, 3-((4-(2-(2-Aminoethoxy)-4-(trifluoromethyl)benzyl)-5-oxo-1,2,4,5,8,9-hexahydroimidazo[1,2-a]pyrido[3,4-e]pyrimidin-7(6H)-yl)methyl)benzonitrile]
DAP13 degraded [2]: more than 50% | DAP13 degradation at high concentrations [2]: degraded DAP13 | IC50 ([3]; Homo sapiens): 11.5 nM | fold improvement of IC50 vs ONC212 [3]: approximately 10 fold | IC50 ([4]; Homo sapiens, MCF7, 72 h): 7 nM | fold improvement of IC50 vs ONC212 ([4]; MCF-7, 72 h): approximately 9 fold | bioavailability (plasma concentrations) [5]: bioavailable in mice via IP injection | tolerability [5]: well tolerated | concentration at which ClpP was stabilized (TSA in live cells) [6]: 0.08 µM | IC50 ([7]; Homo sapiens): 13.9 nM | fold improvement of IC50 vs ONC212 [7]: approximately 3.5 fold | IC50 ([8]; Homo sapiens, MDA-MB-468, 72 h): 10.6 nM | fold improvement of IC50 vs ONC212 ([8]; MDA-MB-468, 72 h): approximately 3.5 fold | effect on basal respiration, ATP generation and maximal respiration [9]: reduced basal respiration, ATP generation and maximal respiration at all time points tested | late-stage apoptosis (eFluor 780) [10]: effectively induced late-stage apoptosis | IC50 ([11]; Homo sapiens, MDA-MB-468, 72 h): 27.7 nM | increase in the IC50 value, resistant vs wild-type cells [11]: 2.6 fold | fold improvement of IC50 vs ONC212 [12]: approximately 4 fold | IC50 ([12]; Homo sapiens): 8 nM | cleaved caspase 3 and cleaved PARP levels [13]: increased the cleaved caspase 3 and cleaved PARP levels | protein levels of full-length caspase 3 and PARP [13]: reduction | thermal shift of purified hClpP (DSF) [14]: very significant thermal shift | concentration at which ClpP was stabilized (TSA) [1]: 0.313 µM | ClpP binding/stabilization by TSA (comparison in words) [1]: superior stabilization of ClpP

Compound: CC(=O)NCCOc1cc(C(F)(F)F)ccc1CN1C(=O)C2=C(CCN(Cc3cccc(C#N)c3)C2)N2CCN=C12 [Compound 10, N-(2-(2-((7-(3-Cyanobenzyl)-5-oxo-1,2,6,7,8,9-hexahydroimidazo[1,2-a]pyrido[3,4-e]pyrimidin-4(5H)-yl)-methyl)-5-(trifluoromethyl)phenoxy)ethyl)acetamide]
ClpP binding/stabilization by TSA (comparison in words) [1]: decreased ClpP binding compared to 9 but similar to ONC212

ClpP binding/stabilization by TSA (comparison in words) [1]: much reduced binding to ClpP
Compound: CC(=O)NCCCCCc1cc(C(F)(F)F)ccc1CN1C(=O)C2=C(CCN(Cc3ccccc3)C2)N2CCN=C12 [Compound 5, N-(5-(2-((7-Benzyl-5-oxo-1,2,6,7,8,9-hexahydroimidazo[1,2-a]pyrido[3,4-e]pyrimidin-4(5H)-yl)methyl)-5-(trifluoromethyl)-phenyl)pentyl)acetamide]

improvement in ClpP binding compared to ONC212 and compound 1 ([1]; TSA): approximately 2 fold
Compound: N#Cc1cccc(CN2CCC3=C(C2)C(=O)N(Cc2ccc(C(F)(F)F)cc2CCCCCN)C2=NCCN23)c1 [Compound 2, 3-((4-(2-(5-Aminopentyl)-4-(trifluoromethyl)benzyl)-5-oxo-1,2,4,5,8,9-hexahydroimidazo[1,2-a]pyrido[3,4-e]pyrimidin-7(6H)-yl)methyl)benzonitrile]

ClpP binding/stabilization by TSA (comparison in words) [1]: weaker ClpP binding
Compound: NCCCCCc1cc(F)ccc1CN1C(=O)C2=C(CCN(Cc3ccccc3)C2)N2CCN=C12 [Compound 3, 4-(2-(5-Aminopentyl)-4-fluorobenzyl)-7-benzyl-2,4,6,7,8,9-hexahydroimidazo[1,2-a]pyrido[3,4-e]pyrimidin-5(1H)-one]

Compound: CN(C)CCCCCc1cc(C(F)(F)F)ccc1CN1C(=O)C2=C(CCN(Cc3cccc(C#N)c3)C2)N2CCN=C12 [Compound 7, 3-((4-(2-(5-(Dimethylamino)pentyl)-4-(trifluoromethyl)-benzyl)-5-oxo-1,2,4,5,8,9-hexahydroimidazo[1,2-a]pyrido[3,4-e]pyrimidin-7(6H)-yl)methyl)benzonitrile]
ClpP binding/stabilization by TSA (comparison in words) [1]: recovered to the same level as that of compound 2

Compound: Cc1ccccc1CN1C(=O)C2=C(CCN(Cc3ccccc3)C2)N2CCN=C12 [ONC201]
concentrations required to significantly affect cancer cell survival [15]: micromolar range

IC50 [3]: 115 nM | IC50 ([4]; MCF-7, 72 h): 63.7 nM | concentration at which ClpP was stabilized (TSA in live cells) [6]: 0.63 µM | IC50 [7]: 50.5 nM | IC50 ([8]; MDA-MB-468 (wild-type), 72 h): 35.2 nM | increase in the IC50 value, resistant vs wild-type cells [11]: approximately 10 fold | IC50 ([11]; ONC212-resistant MDA-MB-468, 72 h): 351 nM | IC50 [12]: 32.7 nM | thermal shift of purified hClpP (DSF) [14]: very significant thermal shift | concentration at which ClpP was stabilized (TSA) [1]: ≥ 2.5 µM
Compound: O=C1C2=C(CCN(Cc3ccccc3)C2)N2CCN=C2N1Cc1ccc(C(F)(F)F)cc1 [ONC212, reference compound]
DAP13 degraded [2]: did not significantly degrade DAP13 | DAP13 degradation at high concentrations [2]: degraded DAP13 | effect on basal respiration, ATP generation and maximal respiration [9]: significantly affected these mitochondrial functions only at 48 h | late-stage apoptosis (eFluor 780) [10]: effectively induced late-stage apoptosis | protein levels of full-length caspase 3 and PARP [13]: reduction
